In brackets after ≈: the same amount, converted by molar mass. Like-named read-outs stand apart in the source and are kept apart here.
Assays:
[1] = ref Salemaldajeh et al., 2015; Emad et al., 2018; cited from earlier work
[2] = system: PC3 (human prostate cancer cells); assay: MTT cell viability assay on PC3 cells; assay type: cell-based; conditions: for IC50 / inhibition at 30 µg/mL / inhibition at 60 µg/mL / inhibition at 130 µg/mL / inhibition at 250 µg/mL / inhibition at 500 µg/mL / inhibition at 1000 µg/mL: Homo sapiens, PC-3, 48 h; for IC50: read-out: IC50 µg/mL on PC3; for inhibition at 30 µg/mL / inhibition at 60 µg/mL / inhibition at 130 µg/mL / inhibition at 250 µg/mL / inhibition at 500 µg/mL / inhibition at 1000 µg/mL: read-out: Inhibition (%) of PC3 Cells; for cytotoxicity activity (in words): PC3
How it was run: (§1)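 PC3 cells grown in RPMI-1640 and MCF-7 cells in DMEM, each with 10% heat-inactivated FBS, penicillin/streptomycin, L-glutamine and amphotericin B. Seeded at 2 × 10^4 cells/well and grown to ~70% confluence (37°C, 5% CO2). Test compounds given as eight serial dilutions, starting at 1 mg/mL for drugs and 2.5 mg/mL for extract, for 48 h. MTT (5 mg/mL solution) added for 4 h at 25°C; A570 read.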

[3] = system: MCF-7 (human breast cancer cells); assay: MTT cell viability assay on MCF-7 cells; assay type: cell-based; conditions: for IC50 / inhibition at 30 µg/mL / inhibition at 60 µg/mL / inhibition at 130 µg/mL / inhibition at 250 µg/mL / inhibition at 500 µg/mL / inhibition at 1000 µg/mL: Homo sapiens, MCF7, 48 h; for IC50: read-out: IC50 µg/mL on MCF-7; for inhibition at 30 µg/mL / inhibition at 60 µg/mL / inhibition at 130 µg/mL / inhibition at 250 µg/mL / inhibition at 500 µg/mL / inhibition at 1000 µg/mL: read-out: Inhibition (%) of MCF-7 Cells
How it was run: as §1

[4] = after oral administration; ref Salemaldajeh et al., 2015; Emad et al., 2018; cited from earlier work
[5] = rat plasma, ref Salemaldajeh et al., 2015, cited from earlier work
[6] = Pharmacokinetic study of CBZ in rat plasma; assay type: in vivo, rat (Sprague Dawley)
How it was run: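 Male and female Sprague Dawley rats (~200 g), seven per group, fasted 24 h. Given 10 mg/kg by oral gavage, alone or after 30 mg/kg extract by gavage (three days before, repeated 30 min pre-dose). Orbital blood collected into EDTA from 0–24 h. Plasma precipitated with acetonitrile containing metronidazole benzoate internal standard, then C18 HPLC-UV at 285 nm. Calibration 75–5,000 ng/mL; samples run in duplicate.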

[7] = both, Sprague Dawley, rat, plasma, po, 10 mg/kg
[8] = rat plasma, CBZ 10 mg/kg oral gavage, alone, listed as CBZ alone

| IC50 [2] [µg/mL] | IC50 [3] [µg/mL] | Structure (SMILES) | inhibition at 30 µg/mL [2] [%] | inhibition at 60 µg/mL [2] [%] | inhibition at 130 µg/mL [2] [%] | inhibition at 250 µg/mL [2] [%] | inhibition at 500 µg/mL [2] [%] | inhibition at 1000 µg/mL [2] [%] | cytotoxicity activity (in words) ([2]; MTT, 48 h) | inhibition at 30 µg/mL [3] [%] | inhibition at 60 µg/mL [3] [%] | inhibition at 130 µg/mL [3] [%] | inhibition at 250 µg/mL [3] [%] | inhibition at 500 µg/mL [3] [%] | inhibition at 1000 µg/mL [3] [%] | also measured |
| --- | --- | --- | --- | --- | --- | --- | --- | --- | --- | --- | --- | --- | --- | --- | --- | --- |
| 130 ± 27 (≈ 550 µM) | 250 ± 44 (≈ 1060 µM) | NC(=O)N1c2ccccc2C=Cc2ccccc21 [CBZ, carbamazepine] | 29.7 | 31.4 | 53 | 87.5 | 95.1 | 93.4 | robust | 11.9 | 19.7 | 30.1 | 53.2 | 69.3 | 83.3 | drug excreted unchanged without metabolism [1]: about 5%; binds to plasma proteins [4]: approximately 75%; Cmax ([5]; CBZ alone): 4,130 ng/mL; Cmax ([5]; CBZ combined with graviola juice): 2,886 ng/mL; concentration at 24 h ([6]; both, Sprague Dawley, rat, plasma, oral, 10 mg/kg): 65.2 ng/mL; Cmax [6, 7]: 4630 ng/mL; Tmax [6, 7]: 3.5 h; k el [6, 7]: 5e-05 s⁻¹; AUC (0–24 h) [6, 8]: 49225 ng·h/mL; Half-life [6, 8]: 3.78 h |
|  |  | N.N.[Cl][Pt][Cl] [Cisplatin] |  |  |  |  |  |  |  |  |  |  |  |  |  | IC50 µg/mL on PC3 ([2]; MTT, 48 h, mean ± SD): 8.6 ± 1.5 µg/mL; IC50 µg/mL on MCF-7 ([3]; MTT, 48 h, mean ± SD): 14.6 ± 2.4 µg/mL |
| > 1000 | > 1000 | CCCC(CCC)C(=O)O [VPA, valproic acid] | 19.8 | 10.7 | 2.62 | 0.74 | 0.24 | 26.7 | weak | 10.6 | 8.5 | 13.4 | 15.7 | 14.7 | 24.9 | cytotoxicity activity (in words) ([3]; MCF-7, MTT, 48 h): weak |
| 0.62 ± 0.06 (≈ 1.14 µM) | 0.64 ± 0.04 (≈ 1.18 µM) | COc1cccc2c1C(=O)c1c(O)c3c(c(O)c1C2=O)C[C@@](O)(C(=O)CO)C[C@@H]3O[C@H]1C[C@H](N)[C@H](O)[C@H](C)O1 [Doxorubicin] |  |  |  |  |  |  |  |  |  |  |  |  |  |  |

— publication PMC10505864 (Asian Pacific Journal of Cancer Prevention : APJCP, 2023)
